Active and inactive are the calls of the source. The rule behind the calls is not given here.
Assays:
SW-620 [1] = experiment: Growth inhibition of human SW620 cells transfected with lentivrus-encoding shRNA against Axin-1 incubated for 72 hrs by Cell-titer-fluor reagent based assay; assay type: functional; details: SW-620, 72 h
Procedure, shortened: (§1)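 SW620 cells, parental, overexpressing β-catenin S33Y, or with Axin-1 knocked down by lentiviral shRNA. Treated with compound or vehicle for 72 h.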

Mus musculus [2] = experiment: Inhibition of Wnt/beta-Catenin signaling in nude mouse xenografted with human SW620 cells assessed as reduction in Axin-2 mRNA expression at 50 mg/kg, ip QD for 32 consecutive days by RT-PCR analysis; assay type: organism-based; details: in vivo
Procedure, shortened: (§2)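 Six-week-old nude mice implanted subcutaneously in the right flank with 2×10^6 SW620 cells. Randomized at mean tumor volume 100–200 mm³, n = 6/group. Dosed IP once daily for 32 days at 10 or 50 mg/kg, or vehicle (10% DMSO, 10% Kolliphor, 80% saline). Tumors collected at day 32; Axin-2, MMP-7 and S100A4 expression measured by RT-PCR.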

Mus musculus [3] = experiment: Inhibition of Wnt/beta-Catenin signaling in nude mouse xenografted with human SW620 cells assessed as reduction in MMP7 mRNA expression at 50 mg/kg, ip QD for 32 consecutive days by RT-PCR analysis; assay type: organism-based; details: in vivo; procedure, shortened: as §2
Homo sapiens [4] = organism: Homo sapiens; experiment: Inhibition of Wnt/beta-Catenin signaling in human SW620 cells assessed as reduction in c-Myc mRNA expression at 10 uM incubated for 24 hrs by real-time PCR analysis; assay type: cell-based
Procedure, shortened: (§3)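 SW620 cells (RPMI 1640, 10% FBS) in 6-well plates, incubated 24 h, then treated with compound at several concentrations, three replicates each, for 24 h. Total RNA isolated with Trizol/phenol-chloroform; 2 µg reverse transcribed; Wnt target gene mRNA quantified by PCR.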

SW-620 [5] = experiment: Induction of apoptosis in human SW620 cells assessed as late apoptotic cells level at 10 uM incubated for 48 hrs by AAD-7 and FITC-annexin-V staining based flow cytometry (reference value: 7.6%); assay type: functional
SW-620 [6] = experiment: Induction of apoptosis in human SW620 cells assessed as viable cells level at 3 uM incubated for 48 hrs by AAD-7 and FITC-annexin-V staining based flow cytometry (reference value: 73.8%); assay type: functional
[7] = Half life in C57BL/6J mouse at 5 mg/kg, iv by UPLC-MS analysis; assay type: ADME, organism-based; details: in vivo
Procedure, shortened: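 Male C57BL/6J mice, 2-3 months, 23-26 g. Single 5 mg/kg dose in 5% Kolliphor in saline, given iv (n=3) or by oral gavage (n=5). Tail-vein blood taken at 0.25, 0.5, 1, 4, 8 and 12 h and spun to plasma. Plasma analysed by LC-MS/MS on a triple quadrupole with a C18 column. Parameters from non-compartmental analysis.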

[8] = Inhibition of Wnt/beta-Catenin signaling (unknown origin) expressed in recombinant human Wnt-3a-induced Wnt-HEK293 cells incubated for 24 hrs by luciferase reporter gene assay; assay type: cell-based
Procedure, shortened: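 Stably transfected Wnt-HEK293 cells, 2000/well in DMEM + 10% FBS, incubated overnight at 37 °C. Compounds pin-transferred, then recombinant human Wnt-3a added (200 ng/mL stock); unstimulated control wells received medium. After 24 h at 37 °C, ONE-Glo luminescence read after 30 min at room temperature; CellTiter-Fluor viability read in parallel. IC50 reported as mean ± SD of three independent experiments.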

[9] = biological target: Protein kinase C theta type (Homo sapiens) (UniProt Q04759); experiment: Inhibition of PRKCQ (unknown origin) at 1000 nM relative to control
Sequence of Protein kinase C theta type (Homo sapiens) (Q04759 whole entry, looked up): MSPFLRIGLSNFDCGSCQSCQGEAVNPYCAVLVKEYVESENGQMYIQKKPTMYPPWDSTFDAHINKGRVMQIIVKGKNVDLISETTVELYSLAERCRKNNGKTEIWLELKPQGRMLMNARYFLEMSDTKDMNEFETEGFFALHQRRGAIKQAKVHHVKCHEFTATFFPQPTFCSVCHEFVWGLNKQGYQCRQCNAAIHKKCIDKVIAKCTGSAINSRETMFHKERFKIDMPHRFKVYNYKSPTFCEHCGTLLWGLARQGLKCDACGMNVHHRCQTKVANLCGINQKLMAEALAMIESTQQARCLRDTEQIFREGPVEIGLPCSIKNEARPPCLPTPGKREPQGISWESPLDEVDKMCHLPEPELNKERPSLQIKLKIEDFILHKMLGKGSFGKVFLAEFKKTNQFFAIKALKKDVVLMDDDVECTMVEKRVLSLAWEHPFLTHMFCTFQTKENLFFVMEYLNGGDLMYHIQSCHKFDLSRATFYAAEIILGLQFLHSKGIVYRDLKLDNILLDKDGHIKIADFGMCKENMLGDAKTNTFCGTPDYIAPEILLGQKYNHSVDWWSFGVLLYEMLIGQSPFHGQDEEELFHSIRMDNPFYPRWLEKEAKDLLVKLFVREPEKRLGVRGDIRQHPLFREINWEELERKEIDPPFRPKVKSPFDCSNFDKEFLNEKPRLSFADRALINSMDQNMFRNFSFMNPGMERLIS
Procedure, shortened: (§4)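 Single-concentration screen at 1000 nM against a 273-kinase panel, reported as percent inhibition.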

Homo sapiens [10] = organism: Homo sapiens; experiment: Inhibition of Wnt/beta-Catenin signaling in human SW620 cells assessed as reduction in S100A4 mRNA expression at 10 uM incubated for 24 hrs by real-time PCR analysis; assay type: cell-based; procedure, shortened: as §3
SW-620 [11] = experiment: Induction of apoptosis in human SW620 cells assessed as early apoptotic cells level at 10 uM incubated for 48 hrs by AAD-7 and FITC-annexin-V staining based flow cytometry (reference value: 18.6%); assay type: functional
SW-620 [12] = experiment: Growth inhibition of human SW620 cells incubated for 72 hrs by Cell-titer-fluor reagent based assay; assay type: functional; details: SW-620, 72 h; procedure, shortened: as §1
SW-620 [13] = experiment: Induction of apoptosis in human SW620 cells assessed as necrotic cells level at 3 uM incubated for 48 hrs by AAD-7 and FITC-annexin-V staining based flow cytometry (reference value: 0.027%); assay type: functional
[14] = biological target: AMP-activated protein kinase, AMPK (Homo sapiens) (UniProt P54646+O43741+P54619+Q9UGJ0+Q9Y478+Q13131+Q9UGI9); experiment: Activation of AMPK in HEK293 cells with Axin-1 knockdown assessed as increase in AMPK phosphorylation at T172 residue at 10 uM incubated for 24 hrs by Western blot analysis; assay type: cell-based
[15] = biological target: Mitogen-activated protein kinase kinase kinase kinase 4 (Homo sapiens) (UniProt O95819); experiment: Inhibition of MAP4K4 (unknown origin) at 1000 nM relative to control; procedure, shortened: as §4
Sequence of Mitogen-activated protein kinase kinase kinase kinase 4 (Homo sapiens) (O95819 2-1239 limits assumed): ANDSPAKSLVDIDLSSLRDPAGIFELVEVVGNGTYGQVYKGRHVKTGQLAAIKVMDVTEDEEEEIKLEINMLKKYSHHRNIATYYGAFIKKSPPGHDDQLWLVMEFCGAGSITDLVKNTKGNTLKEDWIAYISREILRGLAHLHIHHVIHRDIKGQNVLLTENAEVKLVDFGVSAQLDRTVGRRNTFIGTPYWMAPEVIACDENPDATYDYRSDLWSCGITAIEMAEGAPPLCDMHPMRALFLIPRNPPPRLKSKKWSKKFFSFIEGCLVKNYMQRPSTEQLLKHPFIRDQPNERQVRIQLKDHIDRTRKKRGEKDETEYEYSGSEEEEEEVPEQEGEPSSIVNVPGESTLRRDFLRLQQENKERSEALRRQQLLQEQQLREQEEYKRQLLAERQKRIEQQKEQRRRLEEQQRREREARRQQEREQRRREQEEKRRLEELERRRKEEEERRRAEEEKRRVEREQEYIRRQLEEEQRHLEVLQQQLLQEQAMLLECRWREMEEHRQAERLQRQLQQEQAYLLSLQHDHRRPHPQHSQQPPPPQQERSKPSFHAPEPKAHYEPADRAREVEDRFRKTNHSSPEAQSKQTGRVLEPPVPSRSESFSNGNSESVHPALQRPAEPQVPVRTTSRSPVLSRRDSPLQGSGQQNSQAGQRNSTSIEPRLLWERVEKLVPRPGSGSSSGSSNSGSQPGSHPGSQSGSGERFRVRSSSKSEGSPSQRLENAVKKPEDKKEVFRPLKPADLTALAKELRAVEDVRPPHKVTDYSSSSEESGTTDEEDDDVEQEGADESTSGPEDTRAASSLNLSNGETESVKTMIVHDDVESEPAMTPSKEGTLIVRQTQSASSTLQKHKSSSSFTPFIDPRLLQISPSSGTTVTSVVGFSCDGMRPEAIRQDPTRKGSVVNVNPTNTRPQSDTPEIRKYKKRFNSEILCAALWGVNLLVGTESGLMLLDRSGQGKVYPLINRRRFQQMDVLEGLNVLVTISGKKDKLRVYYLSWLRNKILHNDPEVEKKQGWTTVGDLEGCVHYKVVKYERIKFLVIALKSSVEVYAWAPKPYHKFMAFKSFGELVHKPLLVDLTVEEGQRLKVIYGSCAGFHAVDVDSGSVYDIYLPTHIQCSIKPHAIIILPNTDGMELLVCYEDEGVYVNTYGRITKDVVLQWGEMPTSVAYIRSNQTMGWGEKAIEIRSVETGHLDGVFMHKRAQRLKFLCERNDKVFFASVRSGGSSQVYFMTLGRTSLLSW

Homo sapiens [16] = organism: Homo sapiens; experiment: Inhibition of Wnt/beta-Catenin signaling in human SW620 cells assessed as reduction in MMP7 mRNA expression at 10 uM incubated for 24 hrs by real-time PCR analysis; assay type: cell-based; procedure, shortened: as §3
[17] = Oral bioavailability in C57BL/6J mouse at 5 mg/kg by UPLC-MS analysis; assay type: ADME, organism-based; details: in vivo
Procedure, shortened: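 Male C57BL/6J mice, 2–3 months old, 23–26 g. Single 5 mg/kg dose in 5% Kolliphor in saline, IV (n = 3) or oral gavage (n = 5). Tail-vein blood taken at 0.25, 0.5, 1, 4, 8 and 12 h and centrifuged to plasma. Analysed by LC-MS/MS (QTRAP 4000, C18 column); parameters from non-compartmental analysis.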

SW-620 [18] = experiment: Antitumor activity against human SW620 cells xenografted in nude mouse assessed as reduction in tumor volume at 10 mg/kg, ip QD for 32 consecutive days; assay type: functional, organism-based
Procedure, shortened: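 Six-week-old nude mice injected subcutaneously with 2×10^6 SW620 cells. Randomised at mean tumor volume 100–200 mm³ (n=6/group). Given 10 or 50 mg/kg ip daily for 32 consecutive days; vehicle 10% DMSO, 10% Kolliphor, 80% saline. Tumor volume measured every other day. Tumors weighed after euthanasia at day 32. t test against vehicle.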

SW-620 [19] = experiment: Induction of apoptosis in human SW620 cells assessed as viable cells level at 10 uM incubated for 48 hrs by AAD-7 and FITC-annexin-V staining based flow cytometry (reference value: 73.8%); assay type: functional
Mus musculus [20] = experiment: Activation of AMPK in nude mouse xenografted with human SW620 cells assessed as increase in ACC phosphorylation at 50 mg/kg, ip QD for 32 consecutive days by Western blot analysis; assay type: functional, organism-based
Procedure, shortened: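 Nude mice carried subcutaneous SW620 xenografts (2×10^6 cells, right flank). Dosing began once mean tumor volume reached 100–200 mm³: 50 mg/kg ip once daily for 32 days, vehicle 10% DMSO/10% Kolliphor/80% saline. Tumors taken at day 32 and lysed in RIPA with protease inhibitors. Western blot with 20 µL of 2 mg/mL lysate on 7.5% SDS-PAGE, probed for pAMPK/AMPK or pACC/ACC, ECL detection.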

IC50 (SW-620 [1]): 85.4 nM
inhibition (INH) (Mus musculus [2]): Active
inhibition (INH) (Mus musculus [3]): Active
half-life [7]: 3.1 h
IC50 [8]: 2.3 nM
inhibition [9]: Active
IC50 (SW-620 [12]): 11.6 nM
Activity [14]: inactive
inhibition [15]: Active
bioavailability [17]: 22.9%
Compound: Cc1c(C(=O)Nc2ccc3ccccc3n2)cnn1-c1ccccc1Br
inhibition (Homo sapiens [4]): Active
Activity (SW-620 [5]): 20%
Activity (SW-620 [6]): 45%
inhibition (Homo sapiens [10]): Active
Activity (SW-620 [11]): 57.9%
Activity (SW-620 [13]): 0.048%
inhibition (Homo sapiens [16]): Active
Activity (SW-620 [18]): Active
Activity (SW-620 [19]): 22.1%
Activity (Mus musculus [20]): Active

— ChEMBL document CHEMBL4414663, “Pyrazole-4-Carboxamide (YW2065): A Therapeutic Candidate for Colorectal Cancer via Dual Activities of Wnt/β-Catenin Signaling Inhibition and AMP-Activated Protein Kinase (AMPK) Activation” (J Med Chem, 2019)
